Experimental data: ChEMBL document CHEMBL4622976, “Development of pH/Glutathione-Responsive Theranostic Agents Activated by Glutathione S-Transferase π for Human Colon Cancer” (J Med Chem, 2020)
The source made the active and inactive calls. The calls are words filed in the database; no cut-off is given here.

Key:
[1] = Drug metabolism assessed as GSTpi (unknown origin) mediated 1-(3,4,5-trimethoxyphenyl)-9H-pyrido[3,4-b]indol-3-amine formation at 40 uM in presence of 0.8 mM GSH by HPLC analysis; format: ADME; conditions: human
Method in brief: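 HPLC measurement of amine release after incubating compound (40 µM) with GSH (0.8 mM) and GSTπ or GSTα at 0.03 µg/ml.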

[2] = Drug metabolism assessed as GSTpi (unknown origin) mediated compound fluorescence activation at 1 uM in presence of 1 mM Ca2+ by HPLC analysis; format: ADME; conditions: human
Method in brief: (§1)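 Selectivity test: compound (1 µM) with catalytic GSTπ and each analyte in water with 1% (v/v) DMSO at pH 4.0, 37 °C for 0.5 h. Analytes were cations at 1 mM; amino acids, vitamin C, Na2S and GSH at 100 µM. Readout was fluorescence emission spectra (excitation 440 nm, recorded 450–650 nm).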

[3] = Drug metabolism assessed as GSTpi (unknown origin) mediated compound fluorescence activation at 1 uM in presence of 1 mM Fe2+ by HPLC analysis; format: ADME; conditions: human; method in brief: as §1
HT-29 [4] = assay: Induction of apoptosis in human HT-29 cells at 2.5 uM incubated for 72 hrs by FITC-AnnexinV/PI staining based flow cytometry relative to control; format: functional
Method in brief: (§2)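 HT29 cells were cultured 12 h, then exposed to compound (0.4, 1.0, 2.5 µM) or vehicle for 72 h. Harvested cells were stained with Annexin V and PI, and apoptotic cell percentages measured by flow cytometry. Means ± SD come from three separate experiments.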

HT-29 [5] = assay: Antitumor activity against human HT-29 cells xenografted in nude BALB/c mouse assessed as tumor weight level at 40 mg/kg, ip dosed every day for 21 days (reference value: 1.49 +/- 0.27 g); format: functional
[6] = Drug metabolism assessed as GSTpi (unknown origin) mediated compound fluorescence activation at 1 uM in presence of 100 uM lysine by HPLC analysis; format: ADME; conditions: human; method in brief: as §1
[7] = Drug metabolism assessed as GSTpi (unknown origin) mediated compound fluorescence activation at 1 uM in presence of 100 uM arginine by HPLC analysis; format: ADME; conditions: human; method in brief: as §1
[8] = Antiproliferative activity against rat 9L-2 cells by MTT assay; format: functional, cell-based
Method in brief: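 MTT assay. Cells were grown in DMEM/RPMI 1640 with 10% FBS, penicillin and streptomycin at 37 °C under 5% CO2. After a PBS wash, cells got 0.5 mg/mL MTT for 3 h at 37 °C. Formazan was dissolved in DMSO and absorbance read at 570 nm. Inhibition was expressed as a percentage and IC50 calculated. Means ± SD come from three separate experiments.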

[9] = Toxicity in ICR mouse assessed as induction of animal death at 240 to 300 mg/kg, ip measured after 4 days; format: organism-based; conditions: in vivo, 96 h
Method in brief: (§3)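 Female ICR mice, randomised, n = 10 per group. Single intraperitoneal dose of 240.0, 300.0, 375.0, 468.8 or 585.9 mg/kg, or vehicle. Deaths recorded at 1 h, 4 h, days 1–4 and days 5–14. Body weight, drinking, eating and activity observed over 14 days. Survival percentage taken on day 14; LD50 derived from the dose–mortality data.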

[10] = Drug metabolism assessed as GSTpi (unknown origin) mediated compound fluorescence activation at 1 uM in presence of 50 uM H2O2 by HPLC analysis; format: ADME; conditions: human
[11] = Drug metabolism assessed as GSTpi (unknown origin) mediated compound fluorescence activation at 1 uM in presence of 100 uM cysteine by HPLC analysis; format: ADME; conditions: human; method in brief: as §1
[12] = Toxicity in ICR mouse assessed as induction of animal survival rate at 300 mg/kg, ip measured after 14 days; format: organism-based; conditions: in vivo; method in brief: as §3
[13] = Toxicity in ICR mouse assessed as induction of animal survival rate at 375 mg/kg, ip measured after 14 days; format: organism-based; conditions: in vivo; method in brief: as §3
[14] = Toxicity in ICR mouse assessed as induction of animal survival rate at 468.8 mg/kg, ip measured after 14 days; format: organism-based; conditions: in vivo; method in brief: as §3
[15] = Drug localization in colon of intra-operative mouse xenografted with human HT-29/Luc cells at 40 mg/kg, iv measured after 2 hrs post dose by fluorescence imaging assay; format: ADME, organism-based; conditions: in vivo
Method in brief: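 Orthotopic model: 1×10^6 HT29/Luc cells were injected into the upper colon of anaesthetised nude mice (5–6 weeks old). Tumours were confirmed by bioluminescence after two weeks. Dosing was 40 mg/kg iv, with whole-body bioluminescence and fluorescence imaging at 2 h under pentobarbital anaesthesia. Organs were then excised and imaged ex vivo (ex/em 430/490 nm).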

HT-29 [16] = assay: Induction of autophagy in human HT-29 cells assessed as reduction in p62 protein level incubated for 72 hrs by Western blot analysis; format: functional, cell-based
Method in brief: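 HT29 cells (1.5×10^5/mL) exposed to compound or vehicle for 72 h, then lysed. Lysates (0.05 mg/lane) run on 12% SDS-PAGE, transferred to nitrocellulose, blocked with 5% non-fat milk and probed for LC3, p62, beclin-1 and β-actin. Bands quantified relative to β-actin, with LC3-II/LC3-I ratio also calculated; means ± SD from three independent assays.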

HT-29 [17] = assay: Antitumor activity against human HT-29 cells xenografted in nude BALB/c mouse assessed as reduction in tumor volume at 20 mg/kg, ip dosed every day for 21 days; format: functional, organism-based
[18] = Toxicity in ICR mouse assessed as induction of animal death at 240 to 585.9 mg/kg, ip measured after 4 hrs; format: organism-based; conditions: in vivo; method in brief: as §3
[19] = Drug localization in tumor of intra-operative mouse xenografted with human HT-29/Luc cells at 40 mg/kg, iv measured over 7 hrs post dose by fluorescence imaging assay; format: ADME, organism-based, Neoplasm; conditions: in vivo
[20] = Drug uptake in lysosome of human HT-29 cells at 1 uM incubated for 60 mins by Lyso-tracker based confocal fluorescence microscopy; format: ADME, subcellular; conditions: ht-29, 1 h
Method in brief: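 HT29 and CCD841 cells were seeded at 2×10^5 in glass-bottom dishes. They were co-incubated in DMEM with compound (1 µM) and LysoTracker Red DND-99 (1 µM). Confocal imaging used a 40× water objective. Compound channel: 405 nm laser, 480–530 nm filter. LysoTracker channel: 561 nm laser, 580–630 nm filter.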

HT-29 [21] = assay: Induction of apoptosis in human HT-29 cells at 1 uM incubated for 72 hrs by FITC-AnnexinV/PI staining based flow cytometry relative to control; format: functional; method in brief: as §2
[22] = Drug metabolism assessed as GSTpi (unknown origin) mediated compound fluorescence activation at 1 uM in presence of 100 uM Na2S by HPLC analysis; format: ADME; conditions: human; method in brief: as §1
[23] = Drug metabolism assessed as GSTpi (unknown origin) mediated compound fluorescence activation at 1 uM in presence of 100 uM glutamate by HPLC analysis; format: ADME; conditions: human; method in brief: as §1
[24] = Toxicity in ICR mouse assessed as induction of animal death at 240 to 375 mg/kg, ip measured after 3 days; format: organism-based; conditions: in vivo, 72 h; method in brief: as §3

SMILES: COc1cc(-c2nc(NC(=O)OCC3=CCCCC3=O)cc3c2[nH]c2ccccc23)cc(OC)c1OC
- Drug metabolism [1]: Metabolite_Detected
- Drug metabolism [2]: Metabolite_Notdetected
- Drug metabolism [3]: Metabolite_Notdetected
- Activity (HT-29 [4]): 52.3%
- Activity (HT-29 [5]): 0.48 g
- Drug metabolism [6]: Metabolite_Notdetected
- Drug metabolism [7]: Metabolite_Notdetected
- IC50 [8]: 4.32 µM
- Activity [9]: Non-Toxic
- Drug metabolism [10]: Metabolite_Notdetected
- Drug metabolism [11]: Metabolite_Notdetected
- survival at 336 h [12]: 100%
- survival at 336 h [13]: 80%
- survival at 336 h [14]: 40%
- Drug uptake [15]: Active
- Activity (HT-29 [16]): Dose-dependent effect
- Activity (HT-29 [17]): Active
- Activity [18]: Non-Toxic
- Drug uptake [19]: Active
- Drug uptake [20]: Active
- Activity (HT-29 [21]): 36.8%
- Drug metabolism [22]: Metabolite_Notdetected
- Drug metabolism [23]: Metabolite_Notdetected
- Activity [24]: Non-Toxic
